In data set [1] the test system is L1210. Description: Inhibitory concentration against L1210 murine leukemia cell line. The format is functional, cell-based. The note with it: Mus musculus. The method in brief:
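L1210 cells grown in RPMI 1640 with 10% fetal calf serum, 2 mM L-glutamine, penicillin/streptomycin and 10 mM HEPES (pH 7.4). Cells exposed 48 h to graded concentrations (nine serial dilutions, triplicate). Viability read by microculture tetrazolium assay. IC50 = concentration reducing optical density by 50% versus untreated controls.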

In data set [2] the test system is L1210. Description: Percentage of L1210 cell line in G2M-phase of cell cycle at 50 uM. It is filed as functional, Mus musculus. An outline of the steps: (§1)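 L1210 cells (2.5 × 10^5 cells/mL) incubated 21 h with compound at the stated concentration. Cells fixed in 70% ethanol, then stained 30 min at 20 °C in PBS with 100 µg/mL RNase and 25 µg/mL propidium iodide. Flow cytometry on 10^4 cells per sample, 488 nm excitation, 615 nm long-pass emission. Output is the percentage of cells in each cycle phase.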

Data set [3] relates to L1210. Description: Percentage of L1210 cell line in S-phase of cell cycle at 100 uM; NS = no specific effect (toxic at 5 uM). It is filed as functional, cell-based. The note with it: Mus musculus. An outline of the steps:
as §1

Data set [4] concerns L1210. Description: Percentage of L1210 cell line in G2M-phase of cell cycle at 25 uM. It is filed as functional, Mus musculus. An outline of the steps:
as §1

Data set [5] concerns L1210. Description: Percentage of L1210 cell line in G2M-phase of cell cycle at 0.5 uM. The format is functional, Mus musculus. An outline of the steps:
as §1

Data set [6] deals with L1210. Description: Percentage of L1210 cell line in 8 N-phase of cell cycle at 0.5 uM. It is filed as functional, Mus musculus. The method in brief:
as §1

For data set [7], the system named is L1210. The data set is described as follows: Percentage of L1210 cell line in G2M-phase of cell cycle at 10 uM. It is filed as functional, Mus musculus. An outline of the steps:
as §1

In data set [8] the test system is L1210. Description: Percentage of L1210 cell line in G2M-phase of cell cycle at 1 uM. The format is functional, Mus musculus. The method in brief:
as §1

Data set [9] concerns L1210. Description: Percentage of L1210 cell line in 8 N-phase of cell cycle at 1 uM. It is filed as functional, Mus musculus. The method in brief: as §1
For data set [10], the system named is L1210. The data set is described as follows: Percentage of L1210 cell line in G1-phase of cell cycle at 25 uM. It is filed as functional, Mus musculus. The method in brief: as §1
The test system of data set [11] is L1210. The data set is described as follows: Percentage of L1210 cell line in G2M-phase of cell cycle at 5 uM. It is filed as functional, Mus musculus. The method in brief: as §1
In data set [12] the test system is L1210. The data set is described as follows: Percentage of L1210 cell line in G2M-phase of cell cycle at 2 uM. The format is functional, Mus musculus. An outline of the steps:
as §1

Data set [13] has as its system L1210. The data set is described as follows: Percentage of L1210 cell line in 8 N-phase of cell cycle at 10 uM. The format is functional, Mus musculus. The method in brief: as §1
For data set [14], the system named is L1210. The data set is described as follows: Percentage of L1210 cell line in S-phase of cell cycle at 100 uM. It is filed as functional, Mus musculus. The method in brief: as §1
Data set [15] has as its system L1210. The data set is described as follows: Percentage of L1210 cell line in 8 N-phase of cell cycle at 1 uM; Toxic. It is filed as toxicity, cell-based. The note with it: mouse, l1210, 1 µM. The method in brief: as §1
The subject of data set [16] is L1210. The data set is described as follows: Percentage of L1210 cell line in S-phase of cell cycle at 100 uM; NS = no specific effect (toxic at 10 uM). The format is functional, cell-based. The note with it: Mus musculus. An outline of the steps: as §1
Data set [17] has as its system L1210. Description: Percentage of L1210 cell line in G2M-phase of cell cycle at 20 uM. It is filed as functional, Mus musculus. The method in brief:
as §1

For data set [18], the system named is L1210. Description: Percentage of L1210 cell line in S-phase of cell cycle at 100 uM; NS = no specific effect (toxic at 2 uM). The format is functional, cell-based. The note with it: Mus musculus. An outline of the steps:
as §1

Data set [19] has as its system L1210. Description: Percentage of L1210 cell line in G2M-phase of cell cycle at 100 uM. It is filed as functional, Mus musculus. An outline of the steps:
as §1

For data set [20], the system named is L1210. Description: Percentage of L1210 cell line in 8 N-phase of cell cycle at 5 uM. The format is functional, Mus musculus. An outline of the steps:
as §1

Data set [21] has as its system L1210. Description: Toxicity of compound was tested at 25 uM;Toxic. The format is cell-based. The note with it: mouse, l1210, 25 µM.

The source made the active and inactive calls. No cut-off for these calls is given here.

Regarding `CN1c2ccc(C=O)nc2N(C)c2cccnc21`, in the data set with L1210 [1], the half-maximal inhibitory concentration (IC50) (commonly the concentration needed to halve the response being measured) stood at 21600 nM. Further, the Activity with L1210 [2] is given as 90%.

Take `CN(C)CCC(=O)NCc1ccc2c(n1)N(C)c1ncccc1N2C`: in the data set with L1210 [1], the IC50 turned out to be 21100 nM.

Regarding `CN1c2cccnc2N(C)c2nc(CNCCCCCCCNCc3ccc4c(n3)N(C)c3ncccc3N4C)ccc21`, in the data set on L1210 [1], the IC50 worked out at 710 nM. The result with L1210 [3] was inactive.

As for `CN(C)CCCNCc1ccc2c(n1)N(C)c1cccnc1N2C`, the IC50 in the data set with L1210 [1] was 9200 nM. In the data set on L1210 [4], this compound registered an Activity of 39%.

With `CN(C)CCCCNCc1ccc2c(n1)N(C)c1ncccc1N2C`, the Activity in the data set with L1210 [5] came to 54%; in the data set with L1210 [6], 32%. In the data set with L1210 [1], the IC50 was found to be 140 nM.

In the case of `CN1c2cccnc2N(C)c2nc(CNCCNCc3ccc4c(n3)N(C)c3ncccc3N4C)ccc21`, in the data set on L1210 [1], the IC50 stood at 2700 nM. This compound also showed an Activity with L1210 [7] of 79%.

For `CN(C)CCCNCc1ccc2c(n1)N(C)c1ncccc1N2C`, the Activity turned out to be 66% in the data set on L1210 [8] and 14% in the data set on L1210 [9]. This compound also showed an IC50 with L1210 [1] of 170 nM.

In the case of `CN(C)CCNCc1ccc2c(n1)N(C)c1cccnc1N2C`, in the data set with L1210 [1], the IC50 worked out at 26700 nM. In addition, the Activity in the data set on L1210 [10] stood at 55%.

For `CN1c2cccnc2N(C)c2nc(CNCCCNCCCNCc3ccc4c(n3)N(C)c3ncccc3N4C)ccc21`, the Activity in the data set with L1210 [8] is on record as 65%; in the data set on L1210 [9], 18%. Half-maximal inhibition in the data set on L1210 [1] (IC50) was put at 360 nM.

For the compound `CN1c2cccnc2N(C)c2nc(CNCCCCNCc3ccc4c(n3)N(C)c3ncccc3N4C)ccc21`, in the data set with L1210 [1], the IC50 stood at 1700 nM. Further, the outcome in the data set on L1210 [3] (in the assay text read “at 5 uM” for “at 100 uM”) was inactive.

`CN(C)CCCNC(=O)c1ccc2c(n1)N(C)c1ncccc1N2C` registered an IC50 in the data set with L1210 [1] of 1700 nM. For the same compound, in the data set with L1210 [7], the Activity turned out to be 67%.

In the data set with L1210 [1], `CN1c2cccnc2N(C)c2nc(CNCCCNCCCCNCCCNCc3ccc4c(n3)N(C)c3ncccc3N4C)ccc21` yielded an IC50 of 710 nM. This compound also yielded an Activity in the data set on L1210 [11] of 72%.

As for `CN(C)CCCN(C)Cc1ccc2c(n1)N(C)c1ncccc1N2C`, the IC50 in the data set on L1210 [1] worked out at 11500 nM.

`CN1c2cccnc2N(C)c2nc(CNCCCNCc3ccc4c(n3)N(C)c3cccnc3N4C)ccc21` registered an Activity with L1210 [12] of 66%. Further, the half-inhibitory concentration (IC50) in the data set on L1210 [1] turned out to be 480 nM.

Turning to `CN(C)CCNCc1ccc2c(n1)N(C)c1ncccc1N2C`, the IC50 in the data set with L1210 [1] was 11300 nM. In addition, the results for the Activity in the data set on L1210 [7] and in the data set on L1210 [13] were 47% and 4%, respectively.

`CN1c2cccnc2N(C)c2cccnc21` showed an IC50 in the data set on L1210 [1] of 31100 nM. This compound gave an Activity in the data set with L1210 [14] of 51%.

`CN1c2cccnc2N(C)c2nc(C=O)ccc21` returned an IC50 in the data set with L1210 [1] of 20000 nM.

For `CN1c2cccnc2N(C)c2nc(CNCCCN)ccc21`, the results for the Activity with L1210 [8] and with L1210 [15] were 65% and “Toxic”, respectively. For the same compound, the IC50 in the data set with L1210 [1] worked out at 140 nM.

With `CN1c2ccc(CNCCCNCc3ccc4c(n3)N(C)c3cccnc3N4C)nc2N(C)c2cccnc21`, the result in the data set with L1210 [16] was inactive. The IC50 in the data set with L1210 [1] is 4000 nM.

`CN(CCCNCc1ccc2c(n1)N(C)c1cccnc1N2C)CCCNCc1ccc2c(n1)N(C)c1cccnc1N2C`: the result with L1210 [16] was inactive. In addition, in the data set with L1210 [1], half-maximal inhibition (IC50) was put at 3500 nM.

In the data set with L1210 [17], `CN1c2cccnc2N(C)c2nc(CNCCNCCNCCNCc3ccc4c(n3)N(C)c3ncccc3N4C)ccc21` yielded an Activity of 70%. In the data set on L1210 [1], this compound showed an IC50 of 4100 nM.

Take `CN1c2ccc(CNCCCCCCCNCc3ccc4c(n3)N(C)c3cccnc3N4C)nc2N(C)c2cccnc21`: half-maximal inhibition in the data set with L1210 [1] (IC50) was put at 500 nM. Also, the outcome with L1210 [18] was inactive.

Consider `CN1c2cccnc2N(C)c2ncccc21`, for which the midpoint of inhibition with L1210 [1], the IC50, lay at 34000 nM. Besides, the values for the Activity in the data set on L1210 [19] and in the data set on L1210 [14] were 34% and 49%, respectively.

`CN1c2cccnc2N(C)c2nc(CNCCCOCCCNCc3ccc4c(n3)N(C)c3ncccc3N4C)ccc21` displayed an IC50 in the data set with L1210 [1] of 680 nM. Further, the Activity in the data set with L1210 [11] was determined as 78%; in the data set with L1210 [20] it was 18%.

Compound `CN(C)CCCCCNCc1ccc2c(n1)N(C)c1ncccc1N2C` returned an IC50 in the data set with L1210 [1] of 500 nM. Besides, the Activity entry in the data set on L1210 [21] is on record as “Toxic”.

Take `CN1c2cccnc2N(C)c2nc(CNCCCNCc3ccc4c(n3)N(C)c3ncccc3N4C)ccc21`: in the data set on L1210 [8], the Activity is listed as 68%. Also, the IC50 in the data set on L1210 [1] is 430 nM.

Source of the values: ChEMBL document CHEMBL1148471, “Synthesis of mono- and bisdihydrodipyridopyrazines and assessment of their DNA binding and cytotoxic properties” (J Med Chem, 2004).
